Experimental findings from ChEMBL document CHEMBL4257452, “A mini-library system to investigate non-essential residues of lipid-phosphatidylserine (PS) binding peptide-peptoid hybrid PPS1” (Medchemcomm, 2017) are described below.

Activity calls are given as the source filed them. The rule behind the calls is not given here. Starred links: 1 amine or outer side, 2 acyl side, 3 side chain; linkers in the order of their positions; H or OH if unused. Positions of bridges follow the written chain, without caps; N, C: chain ends. Non-standard residues stand in square brackets, D forms with d. Residues, ends and D or L forms follow the SMILES beside them. Chains are numbered I, II in the order given. Gly(N-CH2CH2C6H4-4Cl) = O=C(O)CNCCc1ccc(Cl)cc1; Gly(N-piperonyl) = O=C(O)CNCc1ccc2c(c1)OCO2; N(4-MeOBn)Gly = COc1ccc(CNCC(=O)O)cc1; X3 = CC(c1ccccc1)N(CC(=O)[*:2])[*:1]; Gly(N-(CH2)3OMe) = COCCCNCC(=O)O; Nrpe = C[C@@H](NCC(=O)O)c1ccccc1

The assay concerns HCC4017. As to the kind of experiment: Cytotoxicity against human HCC4017 cells assessed as reduction in cell viability at 20 uM after 24 hrs by MTS assay. In kind it is functional, cell-based. The gist of the method:
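HCC4017 cells (RPMI, 5% FBS) and HBEC-3KT normal lung cells (KSFM with recombinant human EGF and bovine pituitary extract) were plated at 10 000 cells/well in triplicate and left to adhere overnight. They were exposed to 1 or 20 μM compound for 24 h. MTS reagent was then added for 2 h and absorbance read at 490 nm. Viability is % of untreated control wells.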
In general terms: Tetrazolium assays rely on reduction of a dye to a coloured formazan, in cell work by metabolically active cells.
For `COc1ccc(CN(CC(=O)N(CC(=O)N[C@@H](CCCCN)C(=O)N[C@H](CCCCN)C(=O)N[C@@H](CCSC)C(=O)NCCCC[C@H](NC(=O)[C@H](CCSC)NC(=O)[C@@H](CCCCN)NC(=O)[C@H](CCCCN)NC(=O)CN(Cc2ccc3c(c2)OCO3)C(=O)CN(Cc2ccc(OC)cc2)C(=O)CN(C(=O)CN(Cc2ccc3c(c2)OCO3)C(=O)CN[C@H](C)c2ccccc2)[C@H](C)c2ccccc2)C(N)=O)Cc2ccc3c(c2)OCO3)C(=O)CN(C(=O)CN(Cc2ccc3c(c2)OCO3)C(=O)CN[C@H](C)c2ccccc2)[C@H](C)c2ccccc2)cc1` (I: H-[Nrpe][Gly(N-piperonyl)][Nrpe][N(4-MeOBn)Gly][Gly(N-piperonyl)]K[dK]MK-NH2 / II: H-[Nrpe][Gly(N-piperonyl)][Nrpe][N(4-MeOBn)Gly][Gly(N-piperonyl)]K[dK]M; amide I:9-II:C), the outcome was Active.

Take `COc1ccc(CN(CC(=O)NC(C)C(=O)NC(CCCCN)C(=O)NC(CCCCN)C(=O)NC(CCSC)C(=O)NCCCCC(NC(=O)C(CCSC)NC(=O)C(CCCCN)NC(=O)C(CCCCN)NC(=O)C(C)NC(=O)CN(Cc2ccc(OC)cc2)C(=O)CN(C(=O)CN(Cc2ccc3c(c2)OCO3)C(=O)CNC(C)c2ccccc2)C(C)c2ccccc2)C(N)=O)C(=O)CN(C(=O)CN(Cc2ccc3c(c2)OCO3)C(=O)CNC(C)c2ccccc2)C(C)c2ccccc2)cc1` (centres undefined) (I: H-[X3][Gly(N-piperonyl)][X3][N(4-MeOBn)Gly]AKKMK-NH2 / II: H-[X3][Gly(N-piperonyl)][X3][N(4-MeOBn)Gly]AKKM; amide I:9-II:C; configuration not given here): the result was Active.

In the case of `COc1ccc(CN(CC(=O)NC(CC(=O)O)C(=O)NC(CCCCN)C(=O)NC(CCCCN)C(=O)NC(CCSC)C(=O)NCCCCC(NC(=O)C(CCSC)NC(=O)C(CCCCN)NC(=O)C(CCCCN)NC(=O)C(CC(=O)O)NC(=O)CN(Cc2ccc(OC)cc2)C(=O)CN(C(=O)CN(Cc2ccc3c(c2)OCO3)C(=O)CNC(C)c2ccccc2)C(C)c2ccccc2)C(N)=O)C(=O)CN(C(=O)CN(Cc2ccc3c(c2)OCO3)C(=O)CNC(C)c2ccccc2)C(C)c2ccccc2)cc1` (centres undefined) (I: H-[X3][Gly(N-piperonyl)][X3][N(4-MeOBn)Gly]DKKMK-NH2 / II: H-[X3][Gly(N-piperonyl)][X3][N(4-MeOBn)Gly]DKKM; amide I:9-II:C; configuration not given here), the outcome was inactive.

As to `COc1ccc(CN(CC(=O)NC(CC(C)C)C(=O)NC(CCCCN)C(=O)NC(CCCCN)C(=O)NC(CCSC)C(=O)NCCCCC(NC(=O)C(CCSC)NC(=O)C(CCCCN)NC(=O)C(CCCCN)NC(=O)C(CC(C)C)NC(=O)CN(Cc2ccc(OC)cc2)C(=O)CN(C(=O)CN(Cc2ccc3c(c2)OCO3)C(=O)CNC(C)c2ccccc2)C(C)c2ccccc2)C(N)=O)C(=O)CN(C(=O)CN(Cc2ccc3c(c2)OCO3)C(=O)CNC(C)c2ccccc2)C(C)c2ccccc2)cc1` (centres undefined) (I: H-[X3][Gly(N-piperonyl)][X3][N(4-MeOBn)Gly]LKKMK-NH2 / II: H-[X3][Gly(N-piperonyl)][X3][N(4-MeOBn)Gly]LKKM; amide I:9-II:C; configuration not given here), the result was Active.

With `COc1ccc(CN(CC(=O)N2CCCC2C(=O)NC(CCCCN)C(=O)NC(CCCCN)C(=O)NC(CCSC)C(=O)NCCCCC(NC(=O)C(CCSC)NC(=O)C(CCCCN)NC(=O)C(CCCCN)NC(=O)C2CCCN2C(=O)CN(Cc2ccc(OC)cc2)C(=O)CN(C(=O)CN(Cc2ccc3c(c2)OCO3)C(=O)CNC(C)c2ccccc2)C(C)c2ccccc2)C(N)=O)C(=O)CN(C(=O)CN(Cc2ccc3c(c2)OCO3)C(=O)CNC(C)c2ccccc2)C(C)c2ccccc2)cc1` (centres undefined) (I: H-[X3][Gly(N-piperonyl)][X3][N(4-MeOBn)Gly]PKKMK-NH2 / II: H-[X3][Gly(N-piperonyl)][X3][N(4-MeOBn)Gly]PKKM; amide I:9-II:C; configuration not given here), the result was Active.

With `COc1ccc(CN(CC(=O)NC(C(=O)NC(CCCCN)C(=O)NC(CCCCN)C(=O)NC(CCSC)C(=O)NCCCCC(NC(=O)C(CCSC)NC(=O)C(CCCCN)NC(=O)C(CCCCN)NC(=O)C(NC(=O)CN(Cc2ccc(OC)cc2)C(=O)CN(C(=O)CN(Cc2ccc3c(c2)OCO3)C(=O)CNC(C)c2ccccc2)C(C)c2ccccc2)C(C)C)C(N)=O)C(C)C)C(=O)CN(C(=O)CN(Cc2ccc3c(c2)OCO3)C(=O)CNC(C)c2ccccc2)C(C)c2ccccc2)cc1` (centres undefined) (I: H-[X3][Gly(N-piperonyl)][X3][N(4-MeOBn)Gly]VKKMK-NH2 / II: H-[X3][Gly(N-piperonyl)][X3][N(4-MeOBn)Gly]VKKM; amide I:9-II:C; configuration not given here), the result was Active.

On to `COc1ccc(CN(CC(=O)NC(Cc2ccc(O)cc2)C(=O)NC(CCCCN)C(=O)NC(CCCCN)C(=O)NC(CCSC)C(=O)NCCCCC(NC(=O)C(CCSC)NC(=O)C(CCCCN)NC(=O)C(CCCCN)NC(=O)C(Cc2ccc(O)cc2)NC(=O)CN(Cc2ccc(OC)cc2)C(=O)CN(C(=O)CN(Cc2ccc3c(c2)OCO3)C(=O)CNC(C)c2ccccc2)C(C)c2ccccc2)C(N)=O)C(=O)CN(C(=O)CN(Cc2ccc3c(c2)OCO3)C(=O)CNC(C)c2ccccc2)C(C)c2ccccc2)cc1` (centres undefined) (I: H-[X3][Gly(N-piperonyl)][X3][N(4-MeOBn)Gly]YKKMK-NH2 / II: H-[X3][Gly(N-piperonyl)][X3][N(4-MeOBn)Gly]YKKM; amide I:9-II:C; configuration not given here), for which the outcome was Active.

Consider `COCCCN(CC(=O)NC(CCCCN)C(=O)NC(CCCCN)C(=O)NC(CCSC)C(=O)NCCCCC(NC(=O)C(CCSC)NC(=O)C(CCCCN)NC(=O)C(CCCCN)NC(=O)CN(CCCOC)C(=O)CN(Cc1ccc(OC)cc1)C(=O)CN(C(=O)CN(Cc1ccc2c(c1)OCO2)C(=O)CNC(C)c1ccccc1)C(C)c1ccccc1)C(N)=O)C(=O)CN(Cc1ccc(OC)cc1)C(=O)CN(C(=O)CN(Cc1ccc2c(c1)OCO2)C(=O)CNC(C)c1ccccc1)C(C)c1ccccc1` (centres undefined) (I: H-[X3][Gly(N-piperonyl)][X3][N(4-MeOBn)Gly][Gly(N-(CH2)3OMe)]KKMK-NH2 / II: H-[X3][Gly(N-piperonyl)][X3][N(4-MeOBn)Gly][Gly(N-(CH2)3OMe)]KKM; amide I:9-II:C; configuration not given here), for which the result was Active.

Turning to `COc1ccc(CN(CC(=O)N(CCc2ccc(Cl)cc2)CC(=O)NC(CCCCN)C(=O)NC(CCCCN)C(=O)NC(CCSC)C(=O)NCCCCC(NC(=O)C(CCSC)NC(=O)C(CCCCN)NC(=O)C(CCCCN)NC(=O)CN(CCc2ccc(Cl)cc2)C(=O)CN(Cc2ccc(OC)cc2)C(=O)CN(C(=O)CN(Cc2ccc3c(c2)OCO3)C(=O)CNC(C)c2ccccc2)C(C)c2ccccc2)C(N)=O)C(=O)CN(C(=O)CN(Cc2ccc3c(c2)OCO3)C(=O)CNC(C)c2ccccc2)C(C)c2ccccc2)cc1` (centres undefined) (I: H-[X3][Gly(N-piperonyl)][X3][N(4-MeOBn)Gly][Gly(N-CH2CH2C6H4-4Cl)]KKMK-NH2 / II: H-[X3][Gly(N-piperonyl)][X3][N(4-MeOBn)Gly][Gly(N-CH2CH2C6H4-4Cl)]KKM; amide I:9-II:C; configuration not given here), the outcome was Active.
